Experimental data collected from several papers.
Protocols differ between the studies behind these lines.
Mode: inhibitor
EGFR: Epidermal growth factor receptor (EGFR, Homo sapiens, UniProt P00533)
EGFR L858R/T790M: Epidermal growth factor receptor (EGFR, Homo sapiens, UniProt P00533, L858R/T790M)
EGFR L858R: Epidermal growth factor receptor (EGFR, Homo sapiens, UniProt P00533, L858R)

CNc1cccc2cc(C(=O)Nc3ccc(C(=O)O)cc3)c(=O)[nH]c12 — inhibition (EGFR; enzyme activity; 10 µM): -1.7%
CN(C)C1CCN(CC#Cc2nn(C3CCCC3)c3nc(NCc4ccccc4)ncc23)C1 (stereo not drawn) — inhibition (EGFR; enzyme activity; FRET; 10 µM): 17%
C=C(Cl)C(=O)Nc1cc(Nc2nc(N3CCc4sccc4C3)c3sccc3n2)c(OC)cc1N(C)CCN(C)C — inhibition (EGFR L858R/T790M; enzyme activity; ELISA; 0.1 µM): 90.3%
CS(=O)(=O)Nc1cccc(-c2csc(NC(=O)CSc3nc4nccnc4c(=O)n3CCc3ccccc3)n2)c1 — inhibition (EGFR L858R; enzyme activity; 10 µM): -1%
COc1cc2ncnc(Nc3ccc(Oc4ccccc4)cc3C)c2cc1OC — inhibition (EGFR L858R; enzyme activity; 1 µM): 64%
CC/C(=N\NC(=O)NCc1cccc(O)c1)c1ccc(O)c(C)c1O — inhibition (Epidermal growth factor receptor (EGFR, Homo sapiens, UniProt P00533, del746-750); enzyme activity; 0.1 µM): -0.6%
C=C(Cl)C(=O)Nc1cc(Nc2nc(N3CCCC3)c3sccc3n2)c(OC)cc1N(C)CCN(C)C — inhibition (EGFR L858R/T790M; enzyme activity; ELISA; 0.1 µM): 12.7%
COc1cc2ncnc(Nc3ccc(Oc4ccccc4)c(C)c3C)c2cc1OC — inhibition (Epidermal growth factor receptor (EGFR, Homo sapiens, UniProt P00533, L861Q); enzyme activity; 1 µM): 86%
CCC(=O)Nc1cc(Nc2nc(N3CCc4sccc4C3)c3cccnc3n2)c(OC)cc1N1CCOCC1 — inhibition (EGFR L858R/T790M; enzyme activity; ELISA; 0.1 µM): 7.6%
COc1cc(-c2cc(-c3ccc(N4CCNCC4)cc3)cnc2N)cc(OC)c1OC — inhibition (Epidermal growth factor receptor (EGFR, Homo sapiens, UniProt P00533, T790M); enzyme activity; 1 µM): 4%
CCC(=O)Nc1cc(Nc2nc(N3CCc4sccc4C3)c3cccnc3n2)c(OC)cc1N1CCN(CCO)CC1 — inhibition (EGFR L858R/T790M; enzyme activity; ELISA; 0.1 µM): 30.3%
COc1cc2ncnc(Nc3cccc(OCCn4ccnc4[N+](=O)[O-])c3)c2cc1OCCCN1CCOCC1 — inhibition (EGFR; enzyme activity; FRET; 1 µM): 30%
O=C(CSc1nc2nccnc2c(=O)n1CCc1ccccc1)Nc1nccs1 — inhibition (EGFR L858R; enzyme activity; 10 µM): 1%
C=CC(=O)Nc1cc(Nc2nc(N3CCc4sccc4C3)c3sccc3n2)c(OC)cc1N1CCN(C)CC1 — inhibition (EGFR L858R/T790M; enzyme activity; ELISA; 0.1 µM): 25.6%
CN1CC(Oc2cnc(C#N)cc2-c2ccn3nc(NC(=O)C4CC4)cc3c2)C1 — inhibition (EGFR; enzyme activity; 1 µM): -1%
CNCc1ccc(-c2cc(-c3nc(-c4ccc(S(=O)(=O)C(C)C)cc4)cnc3N)on2)cc1 — inhibition (EGFR; enzyme activity; 2 µM): 0%
C=CC(=O)Nc1cc(Nc2nccc(Nc3cc(Cl)c(F)cc3C(C)(C)O)n2)c(OC)cc1N1CC[C@@H](N(C)C)C1 — inhibition (EGFR L858R/T790M; enzyme activity; 1 µM): 99%
CCC(=O)Nc1cc(Nc2nc(N3CCc4sccc4C3)c3cccnc3n2)c(OC)cc1N1CCN(C(C)=O)CC1 — inhibition (EGFR L858R/T790M; enzyme activity; ELISA; 0.1 µM): 10%
CSc1nc(C)c(-c2ccnc(Nc3ccc(N4CCOCC4)cc3)c2)[nH]1 — inhibition (EGFR; cell-free assay; 10 µM): 56.6%
C/C=C/C(=O)Nc1cc(Nc2nc(Nc3cnn(C)c3)c3sccc3n2)c(OC)cc1N(C)CCN(C)C — inhibition (EGFR L858R/T790M; enzyme activity; ELISA; 0.1 µM): 18.3%
CNc1cc(Oc2cc(C(=O)Nc3cc(N4CCN(C)CC4)cc(C(F)(F)F)c3)ccc2C)ncn1 — inhibition (EGFR; target engagement in cells; chemoproteomics; Huh-7; 1 µM): -15.5%
